In brackets after ≈: the same amount, converted by molar mass. Activity calls are given as the source filed them. No cut-off for these calls is given here.

The source of these data is ChEMBL document CHEMBL1158541, “Water-soluble PDE4 inhibitors for the treatment of dry eye” (Bioorg Med Chem Lett, 2010).

For data set [1], the target named is 3',5'-cyclic-AMP phosphodiesterase 4B (Homo sapiens, UniProt Q07343). The data set can be described thus: Inhibition of human His6-tagged PDE4B (152-487) expressed in Escherichia coli BL21 (DE3) after 1 hr.
Chain of 3',5'-cyclic-AMP phosphodiesterase 4B (Q07343 whole entry): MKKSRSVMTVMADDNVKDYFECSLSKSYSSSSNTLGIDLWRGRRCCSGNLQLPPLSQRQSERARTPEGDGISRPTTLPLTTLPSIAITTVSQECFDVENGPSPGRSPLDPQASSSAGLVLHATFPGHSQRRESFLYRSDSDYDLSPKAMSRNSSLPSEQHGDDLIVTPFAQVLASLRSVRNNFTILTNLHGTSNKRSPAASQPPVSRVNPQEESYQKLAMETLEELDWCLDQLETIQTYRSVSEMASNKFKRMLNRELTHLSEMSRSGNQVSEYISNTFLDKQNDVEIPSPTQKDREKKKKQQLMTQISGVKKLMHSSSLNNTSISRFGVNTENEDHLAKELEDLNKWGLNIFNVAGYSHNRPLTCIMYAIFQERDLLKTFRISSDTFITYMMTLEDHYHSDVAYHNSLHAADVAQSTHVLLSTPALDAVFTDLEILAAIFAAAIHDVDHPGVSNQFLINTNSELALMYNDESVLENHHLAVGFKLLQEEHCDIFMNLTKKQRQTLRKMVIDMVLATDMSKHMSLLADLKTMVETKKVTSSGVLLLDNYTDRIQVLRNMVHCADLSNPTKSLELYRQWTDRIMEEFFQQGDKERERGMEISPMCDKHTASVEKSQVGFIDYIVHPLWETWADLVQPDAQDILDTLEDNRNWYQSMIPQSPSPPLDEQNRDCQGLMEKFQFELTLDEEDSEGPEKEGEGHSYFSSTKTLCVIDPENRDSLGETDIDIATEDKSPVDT
Data set [2] in a line: Inhibition of PDE4 expressed in HEK293 cells coexpressing cyclic nucleotide gated ion channel mutant assessed as inhibition of NECA-induced cAMP production treated 15 mins before NECA challenge measured after 45 mins by FLIPR assay. It counts as cell-based. A general note: cAMP levels reflect the balance of adenylyl cyclase and phosphodiesterase activity.
A short description of data set [3]: Solubility in 0.1 M phosphate buffer at pH 7.4 by shake-flask method. It counts as physicochemical. In outline: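 Shake-flask solubility in 0.1 M phosphate buffer, pH 7.4.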
Data set [4] can be described thus: Solubility in water. It counts as physicochemical.
The species named for data set [5] is Oryctolagus cuniculus. Nature of the data set: Antiinflammatory activity in rabbit assessed as inhibition of lacrimal gland inflammation-induced dry eye at 10 ng/ml to 10 ug/ml bid for 4 days. The class given is functional, organism-based. The settings on record: Lachrymal gland. In outline:
(§1)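 Rabbit dry eye induced by lacrimal gland inflammation. Compound given topically b.i.d. for 4 days. Read-out is corneal staining, scored as percent inhibition versus vehicle, with dexamethasone (100 µg/mL) as positive control. Statistics by ANOVA with Dunnett's post-test.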

The species entered for data set [6] is Oryctolagus cuniculus. The data set can be described thus: Antiinflammatory activity in rabbit assessed as inhibition of lacrimal gland inflammation-induced dry eye at 0.001 to 10 ug/ml bid for 4 days. It counts as functional, organism-based. The note with it: Lachrymal gland, 0.01 to 10 ug/ml, in the assay text read “0.01 to 10 ug/ml” for “0.001 to 10 ug/ml”. Put shortly:
as §1

Data set [7] deals with Rattus norvegicus. The data set can be described thus: Induction of tear secretion in rat at 10 ug/ml by topical administration after 10 mins by phenol red thread test. It counts as functional, organism-based. In outline:
(§2)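 Rats received compound topically, and tear secretion was measured 10 min later by phenol red thread test. Percent increase is relative to untreated animals, and significance is versus saline by ANOVA with Dunnett's post-test. Positive control was isoproterenol (10 µg/mL).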

The test system of data set [8] is Rattus norvegicus. The data set can be described thus: Induction of tear secretion in rat at 100 ug/ml by topical administration after 10 mins by phenol red thread test. The class given is functional, organism-based. Put shortly:
as §2

In the next data set the test system is HEK293. The data set can be described thus: Inhibition of PDE4 expressed in HEK293 cells coexpressing cyclic nucleotide gated ion channel mutant assessed as inhibition of NECA-induced cAMP production at 70 uM treated 15 mins before NECA challenge measured after 45 mins by FLIPR assay. It counts as cell-based.

As to `COc1ccc2c(Nc3c(Cl)cncc3Cl)cc(=O)oc2c1OCCCCCC(=O)O`, the figures for the IC50 in data set [1] and in data set [2] were 0.017 µM and 0.28 µM, respectively. In addition, in [3], the thermodynamic solubility amounted to 900 µg/mL (≈ 1930 µM). For the same compound, in data set [4], the concentration in solution (solubility) came to 900 µg/mL (≈ 1930 µM).
As for `COc1ccc(C(=O)Nc2c(Cl)cncc2Cl)cc1OC1CCCC1`, the IC50 in data set [2] is 0.013 µM.
As to `COc1ccc2c(Nc3c(Cl)cncc3Cl)cc(=O)oc2c1OCCCCCCCCN(C)C`, the IC50 in data set [1] stood at 0.002 µM; in data set [2], 0.15 µM.
Take `COc1ccc2c(Nc3c(Cl)cncc3Cl)cc(=O)oc2c1OCCCCCCCN(C)C`: the 50% inhibitory concentration (IC50) came to 0.003 µM in data set [1] and 0.15 µM in data set [2].
`COc1ccc2c(Nc3c(Cl)cncc3Cl)cc(=O)oc2c1OCCCCCCC(=O)O`: the values for the IC50 in data set [1] and in data set [2] were 0.002 µM and 0.12 µM, respectively. Further, the thermodynamic solubility in data set [3] is 1400 µg/mL (≈ 2910 µM). This compound also showed a solubility in data set [4] of 1400 µg/mL (≈ 2910 µM).
As for `COc1ccc2c(Nc3c(Cl)cncc3Cl)coc2c1OC1CCCC1`, the IC50 was 16 µM in [1] and more than 30 µM in [2].
In the same order, the values of `COc1ccc2c(Nc3c(Cl)cncc3Cl)nncc2c1OC1CCCC1` are 0.4 µM and 1.1 µM.
In the case of `COc1ccc2c(Nc3c(Cl)cncc3Cl)cc(=O)oc2c1OCCCCCCCC(=O)O`, the IC50 was 0.002 µM in data set [1] and 0.04 µM in data set [2]. The compound further displayed a thermodynamic solubility in data set [3] of 300 µg/mL (≈ 606 µM).
Taken in the same sequence, the figures for `COc1ccc2c(Nc3c(Cl)cncc3Cl)cc(=O)oc2c1OCCCCCCCCC(=O)O` were 0.001 µM, 0.03 µM and 300 µg/mL (≈ 589 µM).
As for `COc1ccc2c(Nc3c(Cl)cncc3Cl)cc(=O)oc2c1OC1CCCC1`, the IC50 in data set [2] came to 0.028 µM. In data set [3], this compound gave a solubility (thermodynamic) of 0.3 µg/mL (≈ 0.712 µM).
As for `O=C(Nc1c(Cl)cncc1Cl)c1ccc(OC(F)F)c(OCC2CC2)c1` [ROFLUMILAST], in data set [2], the IC50 was determined as 0.001 µM.
Turning to `COc1ccc2c(Nc3c(Cl)cncc3Cl)cc(=O)oc2c1OCC(=O)O`, the IC50 in data set [1] is 1.18 µM; in data set [2], 5.35 µM.
Regarding `COc1ccc2c(Nc3c(Cl)cncc3Cl)cc(=O)oc2c1OCCCCCN(C)C`, the IC50 worked out at 0.021 µM in [1] and 0.66 µM in data set [2]. Besides, the thermodynamic solubility in data set [3] came to 60 µg/mL (≈ 129 µM).
As to `COc1ccc2c(c1OC1CCCC1)OCCC2Nc1c(Cl)cncc1Cl` (stereo not given), the IC50 in data set [1] and in data set [2] was more than 30 µM each time.
In the case of `COc1ccc2c(Nc3c(Cl)cncc3Cl)cc(=O)oc2c1OCCCCN(C)C`, the outcome in the data set listed under Oryctolagus cuniculus [5], in the data set filed under Oryctolagus cuniculus [6], in the data set with Rattus norvegicus [7] and with Rattus norvegicus [8] was Active. The IC50 in data set [1] was 0.045 µM; in data set [2], 1.82 µM. The compound further returned a solubility (thermodynamic) in [3] of 1800 µg/mL (≈ 3980 µM).
For `COc1ccc2c(Nc3c(Cl)cncc3Cl)ccnc2c1OC1CCCC1`, the concentration for half-maximal inhibition (IC50) was 3.3 µM in data set [1] and 8.2 µM in data set [2].
In the same order, the values of `COc1ccc2c(Nc3c(Cl)cncc3Cl)ncnc2c1OC1CCCC1` are 2.3 µM and 10 µM.
Consider `COc1ccc2c(Nc3c(Cl)cncc3Cl)cc(=O)oc2c1OCCCN(C)C`, for which the values for the IC50 in data set [1] and in [2] were 0.67 µM and more than 30 µM, respectively.
For the compound `COc1ccc2c(Nc3c(Cl)cncc3Cl)cc(=O)oc2c1OCCCC(=O)O`, the half-maximal inhibitory concentration (IC50) is 0.08 µM in [1] and 0.89 µM in data set [2].
Regarding `COc1ccc2c(Nc3c(Cl)cncc3Cl)cc(=O)oc2c1OCCCCC(=O)O`, the concentration for half-maximal inhibition (IC50) in [1] worked out at 0.043 µM; in data set [2] it was 0.73 µM. Further, the solubility (thermodynamic) in data set [3] was 500 µg/mL (≈ 1100 µM).
For the compound `COc1ccc2c(Nc3c(Cl)cncc3Cl)cc(=O)oc2c1OCCCCCCN(C)C`, the figures for the IC50 in data set [1] and in data set [2] were 0.005 µM and 0.18 µM, respectively.
As for `COc1ccc2c(Nc3c(Cl)cncc3Cl)nccc2c1OC1CCCC1`, inhibition in [1] was half-maximal at 0.5 µM (IC50). Besides, the inhibition result in the data set with HEK293 is “inactive”.

As usually defined, the IC50 is the concentration that inhibits the measured activity by half. The term thermodynamic solubility denotes the concentration in solution at equilibrium with solid. A word on the solubility: it is the concentration that dissolves in the medium under given conditions.
